Measured values as given in ChEMBL document CHEMBL5724801, “EUbOPEN Chemogenomics Library - Multiplex” (2024).
Values joined by “and” are separate entries in the source; they are usually repeats but may differ in a detail not shown here. Equal entries are not always repeated.

The compounds below were run on HEK-293T (assay: Multiplex assay against HEK293T). Settings: human, 12 h, 1 µM, compound concentration 1 uM.
Type: toxicity, cell-based
Outline: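 Phenotypes for tubulin, mitochondrial mass and membrane permeability are expressed as per cents of healthy-nucleus cells. Cells were stained live at seeding with Hoechst33342, BioTracker Green Microtubule Cytoskeleton Dye, MitoTracker Red and Annexin V Alexa Fluor 680, then imaged after compound addition on a CQ1 microscope at 37°C and 5% CO2. Machine-learning gating in CellPathfinder separated Hoechst high-intensity objects from normal cells, divided normal cells by nuclear state (healthy, pyknosed, fragmented) and divided pyknosed cells into mitotic or apoptotic.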
`C=CCN1C[C@H](C(=O)N(CCCN(C)C)C(=O)NCC)C[C@@H]2c3cccc4[nH]cc(c34)C[C@H]21` [CABERGOLINE] was tested, and the “Population Apoptotic (%)” value was 36% and 37%, the “Population Fragmented Nuclei (%)” value was 4% and 5% and the “Population Healthy Nuclei (%)” value was 76% and 79%. For the same compound, the “Population Hoechst High Intensity Objects (%)” value was 8%, the “Population Membrane Permeable-Phenotype (%)” value was 0% and the “Population Mitochondria Different-Phenotype (%)” value was 51% and 68%. The “Population Mitotic Cells (%)” value was 63% and 62%, the “Population Normal (%)” value was 91% and the “Population Pyknosed Nuclei (%)” value was 18% and 14%. For the same compound, the “Population Tubulin-Different-Phenotype (%)” value was 41% and 24% and the “Total Cell Count” value was 370 and 322. `O=C(Nc1c[nH]nc1-c1nc2cc(CN3CCOCC3)ccc2[nH]1)NC1CC1` [AT-9283] was tested, and the “Population Apoptotic (%)” value was 12.17% and 7.08%, the “Population Fragmented Nuclei (%)” value was 0.89% and 3.5% and the “Population Healthy Nuclei (%)” value was 48% and 17.48%. The “Population Hoechst High Intensity Objects (%)” value was 0%, the “Population Membrane Permeable-Phenotype (%)” value was 0.93% and 0% and the “Population Mitotic Cells (%)” value was 87.83% and 92.92%. The “Population Normal (%)” value was 100%, the “Population Pyknosed Nuclei (%)” value was 51.11% and 79.02% and the “Total Cell Count” value was 225 and 143.

Same assay, conditions: human, 12 h, 10 µM, compound concentration 10 uM
With `C=CCN1C[C@H](C(=O)N(CCCN(C)C)C(=O)NCC)C[C@@H]2c3cccc4[nH]cc(c34)C[C@H]21` [CABERGOLINE] the “Population Apoptotic (%)” value was 53% and 60%, the “Population Fragmented Nuclei (%)” value was 8% and 6% and the “Population Healthy Nuclei (%)” value was 76% and 78%. For the same compound, the “Population Hoechst High Intensity Objects (%)” value was 12% and 8%, the “Population Membrane Permeable-Phenotype (%)” value was 0% and the “Population Mitochondria Different-Phenotype (%)” value was 65% and 81%. The “Population Mitotic Cells (%)” value was 46% and 40%, the “Population Normal (%)” value was 87% and 91% and the “Population Pyknosed Nuclei (%)” value was 14%. For the same compound, the “Population Tubulin-Different-Phenotype (%)” value was 54% and 55% and the “Total Cell Count” value was 438 and 371. `O=C(Nc1c[nH]nc1-c1nc2cc(CN3CCOCC3)ccc2[nH]1)NC1CC1` [AT-9283] was tested, and the “Population Apoptotic (%)” value was 9.66% and 13.57%, the “Population Fragmented Nuclei (%)” value was 1.6% and 0.63% and the “Population Healthy Nuclei (%)” value was 28% and 10.76%. For the same compound, the “Population Hoechst High Intensity Objects (%)” value was 0%, the “Population Membrane Permeable-Phenotype (%)” value was 0% and 11.76% and the “Population Mitotic Cells (%)” value was 90.34% and 86.43%. For the same compound, the “Population Normal (%)” value was 100%, the “Population Pyknosed Nuclei (%)” value was 70.4% and 88.61% and the “Population Tubulin-Different-Phenotype (%)” value was 20% and 35.29%. For the same compound, the “Total Cell Count” value was 250 and 158.

Same assay, conditions: human, 24 h, 1 µM, compound concentration 1 uM
`C=CCN1C[C@H](C(=O)N(CCCN(C)C)C(=O)NCC)C[C@@H]2c3cccc4[nH]cc(c34)C[C@H]21` [CABERGOLINE] was tested, and the “Population Apoptotic (%)” value was 43% and 40%, the “Population Fragmented Nuclei (%)” value was 9% and 6% and the “Population Healthy Nuclei (%)” value was 80% and 83%. For the same compound, the “Population Hoechst High Intensity Objects (%)” value was 4% and 6%, the “Population Membrane Permeable-Phenotype (%)” value was 1% and 0% and the “Population Mitochondria Different-Phenotype (%)” value was 29% and 46%. The “Population Mitotic Cells (%)” value was 56% and 59%, the “Population Normal (%)” value was 95% and 93% and the “Population Pyknosed Nuclei (%)” value was 10% and 9%. The “Population Tubulin-Different-Phenotype (%)” value was 20% and 19% and the “Total Cell Count” value was 512 and 406. `O=C(Nc1c[nH]nc1-c1nc2cc(CN3CCOCC3)ccc2[nH]1)NC1CC1` [AT-9283] was tested, and the “Population Apoptotic (%)” value was 21.74% and 12.8%, the “Population Fragmented Nuclei (%)” value was 4.26% and 2.61% and the “Population Hoechst High Intensity Objects (%)” value was 0.35% and 0%. The “Population Membrane Permeable-Phenotype (%)” value was 0% and 4.17%, the “Population Mitochondria Different-Phenotype (%)” value was 18.06% and 0% and the “Population Mitotic Cells (%)” value was 78.26% and 87.2%. For the same compound, the “Population Normal (%)” value was 99.65% and 100%, the “Population Pyknosed Nuclei (%)” value was 40.78% and 81.7% and the “Population Tubulin-Different-Phenotype (%)” value was 17.42% and 16.67%. The “Total Cell Count” value was 283 and 153.

Same assay, conditions: human, 24 h, 10 µM, compound concentration 10 uM
`C=CCN1C[C@H](C(=O)N(CCCN(C)C)C(=O)NCC)C[C@@H]2c3cccc4[nH]cc(c34)C[C@H]21` [CABERGOLINE] was tested, and the “Population Apoptotic (%)” value was 37% and 42%, the “Population Fragmented Nuclei (%)” value was 10% and the “Population Healthy Nuclei (%)” value was 77% and 79%. For the same compound, the “Population Hoechst High Intensity Objects (%)” value was 8% and 12%, the “Population Membrane Permeable-Phenotype (%)” value was 0% and the “Population Mitochondria Different-Phenotype (%)” value was 51% and 64%. The “Population Mitotic Cells (%)” value was 62% and 57%, the “Population Normal (%)” value was 91% and 87% and the “Population Pyknosed Nuclei (%)” value was 11% and 9%. The “Population Tubulin-Different-Phenotype (%)” value was 48% and 43% and the “Total Cell Count” value was 556 and 425. In the case of `O=C(Nc1c[nH]nc1-c1nc2cc(CN3CCOCC3)ccc2[nH]1)NC1CC1` [AT-9283], the “Population Apoptotic (%)” value is reported as 24.17% and 28.99%, the “Population Fragmented Nuclei (%)” value is reported as 0.37% and 0.67% and the “Population Hoechst High Intensity Objects (%)” value is reported as 0.37% and 0%. For the same compound, the “Population Membrane Permeable-Phenotype (%)” value was 1.79% and 0%, the “Population Mitotic Cells (%)” value was 75.83% and 71.01% and the “Population Normal (%)” value was 99.63% and 100%. For the same compound, the “Population Pyknosed Nuclei (%)” value was 78.73% and 92.62%, the “Population Tubulin-Different-Phenotype (%)” value was 33.93% and 40% and the “Total Cell Count” value was 269 and 149.

Same assay, conditions: human, 48 h, 1 µM, compound concentration 1 uM
In the case of `C=CCN1C[C@H](C(=O)N(CCCN(C)C)C(=O)NCC)C[C@@H]2c3cccc4[nH]cc(c34)C[C@H]21` [CABERGOLINE], the “Population Apoptotic (%)” value is reported as 13% and 35%, the “Population Fragmented Nuclei (%)” value is reported as 12% and 11% and the “Population Healthy Nuclei (%)” value is reported as 80% and 81%. The “Population Hoechst High Intensity Objects (%)” value was 4% and 3%, the “Population Membrane Permeable-Phenotype (%)” value was 1% and the “Population Mitochondria Different-Phenotype (%)” value was 21% and 23%. The “Population Mitotic Cells (%)” value was 86% and 65%, the “Population Normal (%)” value was 95% and 96% and the “Population Pyknosed Nuclei (%)” value was 7% and 6%. The “Population Tubulin-Different-Phenotype (%)” value was 16% and 10% and the “Total Cell Count” value was 763 and 633. In the case of `O=C(Nc1c[nH]nc1-c1nc2cc(CN3CCOCC3)ccc2[nH]1)NC1CC1` [AT-9283], the “Population Apoptotic (%)” value is reported as 44.44% and 22.06%, the “Population Fragmented Nuclei (%)” value is reported as 2.23% and 0% and the “Population Healthy Nuclei (%)” value is reported as 80.17% and 46.03%. The “Population Hoechst High Intensity Objects (%)” value was 0% and 0.79%, the “Population Membrane Permeable-Phenotype (%)” value was 3.83% and 1.72% and the “Population Mitochondria Different-Phenotype (%)” value was 49.13% and 22.41%. For the same compound, the “Population Mitotic Cells (%)” value was 55.56% and 77.94%, the “Population Normal (%)” value was 100% and 99.21% and the “Total Cell Count” value was 358 and 127.

Same assay, conditions: human, 48 h, 10 µM, compound concentration 10 uM
With `C=CCN1C[C@H](C(=O)N(CCCN(C)C)C(=O)NCC)C[C@@H]2c3cccc4[nH]cc(c34)C[C@H]21` [CABERGOLINE] the “Population Apoptotic (%)” value was 26% and 43%, the “Population Fragmented Nuclei (%)” value was 13% and 10% and the “Population Healthy Nuclei (%)” value was 76% and 82%. The “Population Hoechst High Intensity Objects (%)” value was 5% and 6%, the “Population Membrane Permeable-Phenotype (%)” value was 0% and the “Population Mitochondria Different-Phenotype (%)” value was 35% and 32%. For the same compound, the “Population Mitotic Cells (%)” value was 73% and 56%, the “Population Normal (%)” value was 94% and 93% and the “Population Pyknosed Nuclei (%)” value was 9% and 6%. The “Population Tubulin-Different-Phenotype (%)” value was 25% and 20% and the “Total Cell Count” value was 786 and 676. With `O=C(Nc1c[nH]nc1-c1nc2cc(CN3CCOCC3)ccc2[nH]1)NC1CC1` [AT-9283] the “Population Apoptotic (%)” value was 52.36% and 56.2%, the “Population Fragmented Nuclei (%)” value was 1.67% and 2.67% and the “Population Hoechst High Intensity Objects (%)” value was 0.83% and 0%. For the same compound, the “Population Membrane Permeable-Phenotype (%)” value was 0%, the “Population Mitochondria Different-Phenotype (%)” value was 88.89% and 55.56% and the “Population Mitotic Cells (%)” value was 47.64% and 43.8%. The “Population Normal (%)” value was 99.17% and 100%, the “Population Pyknosed Nuclei (%)” value was 79.58% and 91.33% and the “Population Tubulin-Different-Phenotype (%)” value was 24.44% and 55.56%. For the same compound, the “Total Cell Count” value was 242 and 150.
